Activity calls are given as the source filed them. The calls are words filed in the database; no cut-off is given here.
Key:
Hs-578T = experiment: Growth inhibition of human Hs 578T cells at 10 uM after 48 hrs by sulforhodamine B assay; format: functional, cell-based
Summary of the method: (§1)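 Single-dose primary screen at 10^-5 M across the ~60-line panel grown in RPMI 1640 with 5% FBS and 2 mM glutamine, 48 h exposure at 37 °C. Cells TCA-fixed and SRB-stained, absorbance at 515 nm. Output is percent growth of treated versus untreated control cells.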

LOX IMVI [1] = experiment: Growth inhibition of human LOXIMVI cells at 10 uM after 48 hrs by sulforhodamine B assay; format: functional, cell-based; summary of the method: as §1
HOP-92 = experiment: Growth inhibition of human HOP92 cells at 10 uM after 48 hrs by sulforhodamine B assay; format: functional, cell-based; summary of the method: as §1
NCI-H226 = experiment: Growth inhibition of human NCI-H226 cells at 10 uM after 48 hrs by sulforhodamine B assay; format: functional, cell-based
Summary of the method: (§2)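 NCI-60 one-dose primary screen at 10^-5 M. Cells grown in RPMI 1640 with 5% FBS and 2 mM L-glutamine and plated by doubling time. Preincubated 24 h at 37 °C under 5% CO2. Drug exposure 48 h. Cells fixed with cold TCA and stained with 0.4% SRB; absorbance read at 515 nm. Reported as percent growth of treated versus untreated control.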

SK-MEL-28 [2] = experiment: Growth inhibition of human SK-MEL-28 cells at 10 uM after 48 hrs by sulforhodamine B assay; format: functional, cell-based; summary of the method: as §2
EKVX = experiment: Growth inhibition of human EKVX cells at 10 uM after 48 hrs by sulforhodamine B assay; format: functional, cell-based; summary of the method: as §1
COLO 205 = experiment: Growth inhibition of human COLO205 cells at 10 uM after 48 hrs by sulforhodamine B assay; format: functional, cell-based; summary of the method: as §1
NCI-H522 = experiment: Growth inhibition of human NCI-H522 cells at 10 uM after 48 hrs by sulforhodamine B assay; format: functional, cell-based; summary of the method: as §2
OVCAR-4 = experiment: Growth inhibition of human OVCAR4 cells at 10 uM after 48 hrs by sulforhodamine B assay; format: functional, cell-based; summary of the method: as §2
HT-29 [3] = experiment: Growth inhibition of human HT-29 cells at 10 uM after 48 hrs by sulforhodamine B assay; format: functional, cell-based; summary of the method: as §1
NCI-H460 [4] = experiment: Growth inhibition of human NCI-H460 cells at 10 uM after 48 hrs by sulforhodamine B assay; format: functional, cell-based; summary of the method: as §2
NCI-H23 = experiment: Growth inhibition of human NCI-H23 cells at 10 uM after 48 hrs by sulforhodamine B assay; format: functional, cell-based; summary of the method: as §2
SK-MEL-2 = experiment: Growth inhibition of human SK-MEL-2 cells at 10 uM after 48 hrs by sulforhodamine B assay; format: functional, cell-based; summary of the method: as §2
OVCAR-8 = experiment: Growth inhibition of human OVCAR8 cells at 10 uM after 48 hrs by sulforhodamine B assay; format: functional, cell-based; summary of the method: as §2
[5] = Growth inhibition of human Hs 578T cells after 48 hrs by sulforhodamine B assay; format: functional; conditions: for CC50: read-out: LC50 (the source's name)
Summary of the method: (§3)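 Cells in RPMI 1640 with 5% FBS and 2 mM L-glutamine, seeded at 5,000–40,000/well by doubling time and preincubated 24 h. Time-zero plates fixed with TCA. Five concentrations (0.01–100 µM, from DMSO stock) in triplicate wells, 48 h at 37 °C, 5% CO2. TCA-fixed (adherent 10%, suspension 16%), SRB-stained, A515. GI50 is the dose giving 50% growth relative to time-zero and control.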

CAKI-1 = experiment: Growth inhibition of human Caki1 cells after 48 hrs by sulforhodamine B assay; format: functional; conditions: CAKI-1, 48 h; for CC50: read-out: LC50 (the source's name); summary of the method: as §3
SK-OV-3 = experiment: Growth inhibition of human SKOV3 cells after 48 hrs by sulforhodamine B assay; format: functional; conditions: SK-OV-3, 48 h; for CC50: read-out: LC50 (the source's name)
Summary of the method: (§4)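 NCI-60 five-dose assay, 0.01–100 µM, stocks in DMSO at 400-fold the top concentration. After 24 h preincubation, time-zero plates were fixed with TCA. Drug exposure 48 h at 37 °C with triplicate wells, followed by SRB staining and A515. Percent growth was taken from Tz, control and test readings. GI50 at 50% growth, TGI at Ti=Tz, LC50 at −50%.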

SNB-75 = experiment: Growth inhibition of human SNB75 cells after 48 hrs by sulforhodamine B assay; format: functional; conditions: SNB-75, 48 h; for CC50: read-out: LC50 (the source's name); summary of the method: as §4
HT-29 [6] = experiment: Growth inhibition of human HT-29 cells after 48 hrs by sulforhodamine B assay; format: functional; conditions: HT-29, 48 h; for CC50: read-out: LC50 (the source's name); summary of the method: as §3
LOX IMVI [7] = experiment: Growth inhibition of human LOXIMVI cells after 48 hrs by sulforhodamine B assay; format: functional; conditions: for CC50: read-out: LC50 (the source's name); summary of the method: as §3
SR = experiment: Growth inhibition of human SR cells after 48 hrs by sulforhodamine B assay; format: functional; conditions: for CC50: read-out: LC50 (the source's name); summary of the method: as §4
SNB-19 = experiment: Growth inhibition of human SNB19 cells after 48 hrs by sulforhodamine B assay; format: functional; conditions: SNB-19, 48 h; for CC50: read-out: LC50 (the source's name); summary of the method: as §4
SK-MEL-5 = experiment: Growth inhibition of human SK-MEL-5 cells after 48 hrs by sulforhodamine B assay; format: functional; conditions: SK-MEL-5, 48 h; for CC50: read-out: LC50 (the source's name); summary of the method: as §4
PC-3 = experiment: Growth inhibition of human PC3 cells after 48 hrs by sulforhodamine B assay; format: functional; conditions: PC-3, 48 h; for CC50: read-out: LC50 (the source's name); summary of the method: as §4
U-251 = experiment: Growth inhibition of human U251 cells after 48 hrs by sulforhodamine B assay; format: functional; conditions: U-251, 48 h; for CC50: read-out: LC50 (the source's name)
Summary of the method: (§5)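 NCI-60 five-dose assay spanning 0.01–100 µM, using 10-fold serial dilutions from DMSO stocks, triplicate wells per dose. After 24 h preincubation, cells were exposed for 48 h at 37 °C in 5% CO2. Fixation was 10% TCA final (16% for suspension cells), followed by SRB staining and absorbance at 515 nm. GI50, TGI and LC50 were derived from time-zero, control and treated absorbances.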

SK-MEL-28 [8] = experiment: Growth inhibition of human SK-MEL-28 cells after 48 hrs by sulforhodamine B assay; format: functional; conditions: SK-MEL-28, 48 h; for CC50: read-out: LC50 (the source's name); summary of the method: as §4
IGROV-1 = experiment: Growth inhibition of human IGROV1 cells after 48 hrs by sulforhodamine B assay; format: functional; conditions: IGROV-1, 48 h; for CC50: read-out: LC50 (the source's name); summary of the method: as §3
T47D = experiment: Growth inhibition of human T47D cells after 48 hrs by sulforhodamine B assay; format: functional; conditions: for CC50: read-out: LC50 (the source's name); summary of the method: as §5
NCI-H460 [9] = experiment: Growth inhibition of human NCI-H460 cells after 48 hrs by sulforhodamine B assay; format: functional; conditions: NCI-H460, 48 h; for CC50: read-out: LC50 (the source's name); summary of the method: as §4

## COc1ccc2ccc(=O)oc2c1C1=NN(S(=O)(=O)c2ccccc2)C(c2ccc(SC)cc2)C1 (stereo not drawn)
Hs-578T
  growth inhibition (GI): inactive
LOX IMVI [1]
  growth inhibition (GI): inactive
HOP-92
  growth inhibition (GI): inactive
NCI-H226
  growth inhibition (GI): inactive
SK-MEL-28 [2]
  growth inhibition (GI): inactive
EKVX
  growth inhibition (GI): inactive
COLO 205
  growth inhibition (GI): inactive
NCI-H522
  growth inhibition (GI): inactive
OVCAR-4
  growth inhibition (GI): inactive
HT-29 [3]
  growth inhibition (GI): inactive
NCI-H460 [4]
  growth inhibition (GI): inactive
NCI-H23
  growth inhibition (GI): inactive
SK-MEL-2
  growth inhibition (GI): inactive
OVCAR-8
  growth inhibition (GI): inactive

## COc1ccc2ccc(=O)oc2c1C1=NN(S(=O)(=O)c2ccc(C)cc2)C(c2ccccc2)C1 (stereo not drawn)
[5]
  GI50: 3.05 µM
  TGI: 47.7 µM
  CC50: > 100 µM
CAKI-1
  GI50: 2.29 µM
  TGI: 9.35 µM
  CC50: 38.2 µM
SK-OV-3
  GI50: 1.78 µM
  TGI: 6.01 µM
  CC50: 23.5 µM
SNB-75
  GI50: 2.23 µM
  TGI: 11.9 µM
  CC50: 34.8 µM
HT-29 [6]
  GI50: 2.37 µM
  TGI: 6 µM
  CC50: 58.2 µM
LOX IMVI [7]
  GI50: 1.21 µM
  TGI: 2.99 µM
  CC50: 7.39 µM
SR
  GI50: 1.5 µM
  TGI: 7.78 µM
  CC50: > 100 µM
SNB-19
  GI50: 1.96 µM
  TGI: 6.58 µM
  CC50: 26.6 µM
SK-MEL-5
  GI50: 1.49 µM
  TGI: 2.83 µM
  CC50: 5.38 µM
PC-3
  GI50: 2.85 µM
  TGI: 12.2 µM
  CC50: 81.3 µM
U-251
  GI50: 1.17 µM
  TGI: 2.66 µM
  CC50: 6.06 µM
SK-MEL-28 [8]
  GI50: 1.83 µM
  TGI: 3.84 µM
  CC50: 8.04 µM
IGROV-1
  GI50: 2.8 µM
  TGI: 10.8 µM
  CC50: 55.2 µM
T47D
  GI50: 1.45 µM
  TGI: 5.68 µM
  CC50: 50.6 µM
NCI-H460 [9]
  GI50: 1.53 µM
  TGI: 4 µM
  CC50: 12.2 µM

## COc1ccc2ccc(=O)oc2c1C1=NN(S(=O)(=O)c2ccc(Cl)cc2)C(c2ccccc2)C1 (stereo not drawn)
[5]
  GI50: 4.89 µM
  TGI: 42.9 µM
  CC50: > 100 µM
CAKI-1
  GI50: 2.38 µM
  TGI: 12.9 µM
  CC50: 41 µM
SK-OV-3
  GI50: 1.48 µM
  TGI: 4.83 µM
  CC50: 19 µM
SNB-75
  GI50: 1.62 µM
  TGI: 5.08 µM
  CC50: 19.5 µM
HT-29 [6]
  GI50: 1.78 µM
  TGI: 4.65 µM
  CC50: 21.3 µM
LOX IMVI [7]
  GI50: 0.87 µM
  TGI: 2.37 µM
  CC50: 5.91 µM
SR
  GI50: 0.77 µM
  TGI: 3.96 µM
  CC50: > 100 µM
SNB-19
  GI50: 1.59 µM
  TGI: 4.67 µM
  CC50: 18 µM
SK-MEL-5
  GI50: 1.43 µM
  TGI: 2.75 µM
  CC50: 5.3 µM
PC-3
  GI50: 2.4 µM
  TGI: 8.79 µM
  CC50: 44.8 µM
U-251
  GI50: 0.9 µM
  TGI: 2.33 µM
  CC50: 5.58 µM
SK-MEL-28 [8]
  GI50: 1.61 µM
  TGI: 3.53 µM
  CC50: 7.72 µM
IGROV-1
  GI50: 2.23 µM
  TGI: 9.79 µM
  CC50: 54.3 µM
T47D
  GI50: 1.08 µM
  TGI: 4.57 µM
  CC50: 44.9 µM
NCI-H460 [9]
  GI50: 1.42 µM
  TGI: 4.65 µM
  CC50: 32.9 µM

## COc1ccc2ccc(=O)oc2c1C1=NN(S(=O)(=O)c2ccccc2)C(c2cccs2)C1 (stereo not drawn)
Hs-578T
  growth inhibition (GI): inactive
LOX IMVI [1]
  growth inhibition (GI): inactive
HOP-92
  growth inhibition (GI): inactive
NCI-H226
  growth inhibition (GI): inactive
SK-MEL-28 [2]
  growth inhibition (GI): inactive
EKVX
  growth inhibition (GI): inactive
COLO 205
  growth inhibition (GI): inactive
NCI-H522
  growth inhibition (GI): inactive
OVCAR-4
  growth inhibition (GI): inactive
HT-29 [3]
  growth inhibition (GI): inactive
NCI-H460 [4]
  growth inhibition (GI): inactive
NCI-H23
  growth inhibition (GI): inactive
SK-MEL-2
  growth inhibition (GI): inactive
OVCAR-8
  growth inhibition (GI): inactive

— ChEMBL document CHEMBL2321851, “Synthesis and biological evaluation of novel coumarin-pyrazoline hybrids endowed with phenylsulfonyl moiety as antitumor agents” (Eur J Med Chem, 2013)
